Measured values: ChEMBL document CHEMBL4177546, “Development of a Selective Inhibitor of Protein Arginine Deiminase 2” (J Med Chem, 2017)
pEC50: −log10 of the molar value.

How the values were obtained:
Homo sapiens [1] = species: Homo sapiens; experiment: Selectivity ratio of Kinact/Ki for recombinant His6-tagged PAD1 (unknown origin) to Kinact/Ki for recombinant full length N-terminal GST-tagged human PAD4 expressed in Escherichia coli Rosetta cells
In short: (§1)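 Enzyme at 2.0 μM (PAD1, PAD2, PAD4) or 5.0 μM (PAD3) incubated at 37 °C with various inhibitor concentrations in 50 mM HEPES, 10 mM CaCl₂, 2 mM DTT, pH 7.6. Timed aliquots moved into substrate mix: 10 mM BAEE, or 10 mM BAA for PAD3. […] Selectivity ratios taken from these values.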

Homo sapiens [2] = species: Homo sapiens; experiment: Selectivity ratio of Kinact/Ki for recombinant human PAD2 expressed in Escherichia coli BL21(DE3)pLysS cells to Kinact/Ki for recombinant His6-tagged PAD1 (unknown origin); in short: as §1
Homo sapiens [3] = species: Homo sapiens; experiment: Selectivity ratio of Kinact/Ki for recombinant human PAD2 expressed in Escherichia coli BL21(DE3)pLysS cells to Kinact/Ki for recombinant full length N-terminal GST-tagged human PAD4 expressed in Escherichia coli Rosetta cells; in short: as §1
Homo sapiens [4] = species: Homo sapiens; experiment: Selectivity ratio of Kinact/Ki for recombinant His6-tagged PAD3 (unknown origin) to Kinact/Ki for recombinant full length N-terminal GST-tagged human PAD4 expressed in Escherichia coli Rosetta cells; in short: as §1
[5] = molecular target: T1, Protein-arginine deiminase type-2 (Homo sapiens, UniProt Q9Y2J8); experiment: Binding affinity to human PAD2 expressed in HEK293T cells assessed as protein occupancy preincubated for 15 mins followed by ionomycin addition measured after 1 hr in presence of CaCl2 by RIBFA probe based SDS-PAGE analysis; format: cell-based
T1 sequence (Q9Y2J8 whole entry): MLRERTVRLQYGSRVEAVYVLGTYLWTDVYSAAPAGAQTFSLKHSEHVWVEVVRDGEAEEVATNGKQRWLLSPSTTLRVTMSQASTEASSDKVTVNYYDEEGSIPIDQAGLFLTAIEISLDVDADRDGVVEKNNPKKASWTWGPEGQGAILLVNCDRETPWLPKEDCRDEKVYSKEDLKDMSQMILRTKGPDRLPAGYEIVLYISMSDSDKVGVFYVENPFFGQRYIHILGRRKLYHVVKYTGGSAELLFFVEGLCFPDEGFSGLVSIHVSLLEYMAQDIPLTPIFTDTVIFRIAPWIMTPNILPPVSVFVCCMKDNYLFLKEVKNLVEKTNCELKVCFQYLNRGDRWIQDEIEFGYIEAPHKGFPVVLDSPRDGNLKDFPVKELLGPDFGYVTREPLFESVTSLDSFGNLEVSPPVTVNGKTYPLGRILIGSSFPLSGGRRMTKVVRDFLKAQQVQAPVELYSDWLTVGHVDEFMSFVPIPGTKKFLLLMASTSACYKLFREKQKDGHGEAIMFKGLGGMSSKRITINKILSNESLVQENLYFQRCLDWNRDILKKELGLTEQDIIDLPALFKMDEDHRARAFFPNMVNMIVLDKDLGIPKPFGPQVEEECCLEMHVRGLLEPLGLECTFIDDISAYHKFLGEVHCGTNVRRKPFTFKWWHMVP
In short: (§2)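 Adherent HEK293T/PAD2 cells at 80–90% confluence in HBS with 2 mM CaCl₂ at 37 °C. Inhibitor (in DMSO) added for 15 min, then ionomycin (0.5 μM final) for 1 h. Cells washed and lysed in 1% Triton X-100. Lysate (2 μg/μL) labelled with RIBFA probe (2 μM) plus 2 mM CaCl₂ for 1 h at 37 °C. PAD2 occupancy expressed relative to DMSO control.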

[6] = molecular target: T1, Protein-arginine deiminase type-2; experiment: Binding affinity to human PAD2 expressed in HEK293T cells assessed as decrease in histone H3 citrulination incubated for 3 hrs in presence of ionomycin/CaCl2 by SDS-PAGE analysis; format: cell-based
In short: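 HEK293T stably overexpressing human PAD2, 4 × 10⁵ cells in HBS, given ionomycin (10 μM), CaCl₂ (1 mM) and varying inhibitor concentrations (1% DMSO) for 3 h. Lysed with 1% Triton X-100 and sonicated at 0 °C. 1 μg protein run on SDS-PAGE, western blotted with antibodies to histone H3 and to citrullinated H3 (Cit 2,8,17), and imaged on Licor. EC50 taken from CitH3 intensity.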

[7] = molecular target: T1, Protein-arginine deiminase type-2; experiment: Binding affinity to human PAD2 expressed in HEK293T cells assessed as protein occupancy at 25 uM preincubated for 15 mins followed by ionomycin addition measured after 1 hr in presence of CaCl2 by RIBFA probe based SDS-PAGE analysis relative to control; format: cell-based
In short: as §2, with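 “37 °C. Gel resolved and fluorescence scanned (~546/579 nm). PAD2 occupancy” for “37 °C. PAD2 occupancy”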

Homo sapiens [8] = species: Homo sapiens; experiment: Selectivity ratio of Kinact/Ki for recombinant full length N-terminal GST-tagged human PAD4 expressed in Escherichia coli Rosetta to Kinact/Ki for recombinant His6-tagged PAD3 (unknown origin); in short: as §1
Homo sapiens [9] = species: Homo sapiens; experiment: Selectivity ratio of Kinact/Ki for recombinant His6-tagged PAD1 (unknown origin) to Kinact/Ki for recombinant His6-tagged PAD3 (unknown origin); in short: as §1
[10] = Safety index, ratio of compound EC50 to BB-Cl-amide EC50 for cytotoxicity against HEK293T cells; format: cell-based, HEK-293T; settings: human, read-out: Ratio EC50
Homo sapiens [11] = species: Homo sapiens; experiment: Selectivity ratio of Kinact/Ki for recombinant human PAD2 expressed in Escherichia coli BL21(DE3)pLysS to Kinact/Ki for recombinant His6-tagged PAD3 (unknown origin); in short: as §1
Homo sapiens [12] = species: Homo sapiens; experiment: Selectivity ratio of Kinact/Ki for recombinant His6-tagged PAD1 (unknown origin) to Kinact/Ki for recombinant human PAD2 expressed in Escherichia coli BL21(DE3)pLysS cells; in short: as §1
Homo sapiens [13] = species: Homo sapiens; experiment: Selectivity ratio of Kinact/Ki for recombinant full length N-terminal GST-tagged human PAD4 expressed in Escherichia coli Rosetta cells to Kinact/Ki for recombinant human PAD2 expressed in Escherichia coli BL21(DE3)pLysS cells; in short: as §1
Homo sapiens [14] = species: Homo sapiens; experiment: Selectivity ratio of Kinact/Ki for recombinant His6-tagged PAD3 (unknown origin) to Kinact/Ki for recombinant human PAD2 expressed in Escherichia coli BL21(DE3)pLysS cells; in short: as §1
[15] = molecular target: Protein-arginine deiminase type-4 (Homo sapiens) (UniProt Q9UM07); experiment: Ratio of Kinact to Ki for recombinant full length N-terminal GST-tagged human PAD4 expressed in Escherichia coli Rosetta cells preincubated for 10 mins followed by BAEE substrate addition measured after 15 mins by COLDER assay
Sequence of Protein-arginine deiminase type-4 (Homo sapiens) (Q9UM07 whole entry): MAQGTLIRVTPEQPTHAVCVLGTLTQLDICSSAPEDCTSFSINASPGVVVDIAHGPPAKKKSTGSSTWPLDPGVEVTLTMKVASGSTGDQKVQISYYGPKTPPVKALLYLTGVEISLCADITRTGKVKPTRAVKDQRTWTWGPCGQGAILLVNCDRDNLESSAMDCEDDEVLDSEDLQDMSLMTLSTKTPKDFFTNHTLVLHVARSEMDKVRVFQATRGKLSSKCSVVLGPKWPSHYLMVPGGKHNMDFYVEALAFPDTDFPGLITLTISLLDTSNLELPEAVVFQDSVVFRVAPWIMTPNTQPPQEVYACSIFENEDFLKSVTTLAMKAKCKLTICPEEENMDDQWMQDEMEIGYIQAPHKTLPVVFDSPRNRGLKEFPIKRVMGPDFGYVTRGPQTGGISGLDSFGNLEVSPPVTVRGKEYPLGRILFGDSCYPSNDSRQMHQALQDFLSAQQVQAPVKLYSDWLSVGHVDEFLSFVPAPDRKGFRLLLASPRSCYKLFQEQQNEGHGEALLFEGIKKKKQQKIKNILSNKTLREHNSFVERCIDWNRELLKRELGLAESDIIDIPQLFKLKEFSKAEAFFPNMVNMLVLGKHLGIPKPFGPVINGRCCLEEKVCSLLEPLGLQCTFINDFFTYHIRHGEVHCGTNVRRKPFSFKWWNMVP
In short: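 Enzyme at 2.0 μM (PAD1, PAD2, PAD4) or 5.0 μM (PAD3) incubated at 37 °C with various inhibitor concentrations in 50 mM HEPES, 10 mM CaCl₂, 2 mM DTT, pH 7.6. Timed aliquots moved into substrate mix: 10 mM BAEE, or 10 mM BAA for PAD3. Selectivity ratios taken from these values.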

Row | Compound | pEC50 [5] | pEC50 [6] | Activity [7] | Selectivity ratio (Homo sapiens [8]) | Selectivity ratio (Homo sapiens [9]) | Selectivity ratio (Homo sapiens [11]) | Selectivity ratio (Homo sapiens [1]) | Selectivity ratio (Homo sapiens [2]) | Selectivity ratio (Homo sapiens [3]) | Selectivity ratio (Homo sapiens [4]) | selectivity ratio [10] | further results
1 | CCN1Cc2cccc(C(=O)N[C@@H](CCCNC(=N)CF)c3nc4ccccc4n3CC)c2C1=O | – | – | – | – | – | – | 19 | 2 | 33 | 1 | – | –
2 | COc1ccc2c(c1)nc([C@H](CCCNC(=N)CF)NC(=O)c1cccc3c1C(=O)NC3)n2C | 5.23 | 5.68 | > 60% | 1.2 | 121 | 114 | – | – | – | – | > 30 | –
3 | CCn1c([C@H](CCCNC(=N)CF)NC(=O)c2cccc3c2C(=O)NC3)nc2ccccc21 | – | – | – | 1.7 | 37 | 56 | – | 2 | 33 | – | – | –
4 | N=C(CCl)NCCC[C@H](NC(=O)c1ccccc1C(=O)O)c1nc2ccccc2[nH]1 | – | – | – | – | – | – | – | – | – | – | – | Selectivity ratio (Homo sapiens [12]): 8.3; Selectivity ratio (Homo sapiens [13]): 9; Selectivity ratio (Homo sapiens [14]): 6.2
5 | CCn1c([C@H](CCCNC(=N)CF)NC(=O)c2cccc3c2C(=O)NC3)nc2c(OC)cccc21 | 5.12 | 5.62 | > 60% | – | – | – | 38 | – | 32 | 1 | > 30 | –
6 | CCN1Cc2cccc(C(=O)N[C@@H](CCCNC(=N)CF)c3nc4ccccc4[nH]3)c2C1=O | – | – | – | – | – | – | – | – | – | – | – | Selectivity ratio (Homo sapiens [12]): 3.4; Selectivity ratio (Homo sapiens [13]): 1; Selectivity ratio (Homo sapiens [14]): 1
7 | N=C(CF)NCCC[C@H](NC(=O)c1ccccc1C(=O)O)c1nc2ccccc2[nH]1 | – | – | – | – | – | – | – | – | – | – | – | Selectivity ratio (Homo sapiens [12]): 11; Selectivity ratio (Homo sapiens [13]): 16; Selectivity ratio (Homo sapiens [14]): 4.3
8 | N=C(CF)NCCC[C@H](NC(=O)c1ccc(-c2ccccc2)cc1)c1nc2ccccc2[nH]1 | 4.69 | – | – | – | – | – | – | – | – | – | – | Ratio [15]: 3750 M⁻¹ min⁻¹

Second part, led by results:

Row | pEC50 [5] | pEC50 [6] | Activity [7] | Selectivity ratio (Homo sapiens [8]) | Selectivity ratio (Homo sapiens [9]) | Selectivity ratio (Homo sapiens [11]) | Compound | Selectivity ratio (Homo sapiens [1]) | Selectivity ratio (Homo sapiens [2]) | Selectivity ratio (Homo sapiens [3]) | Selectivity ratio (Homo sapiens [4]) | selectivity ratio [10] | further results
9 | – | – | < 37% | 1.1 | 30 | 106 | COc1cccc2c1nc([C@H](CCCNC(=N)CF)NC(=O)c1cccc3c1C(=O)N(C)C3)n2C | – | – | – | – | – | –
10 | 5.08 | 5.57 | > 60% | – | – | 79 | CCOc1cccc2c1nc([C@H](CCCNC(=N)CF)NC(=O)c1cccc3c1C(=O)NC3)n2C | 65 | – | 95 | 1.2 | > 30 | –
11 | – | – | < 37% | – | – | 85 | CCN1Cc2cccc(C(=O)N[C@@H](CCCNC(=N)CF)c3nc4c(OC)cccc4n3C)c2C1=O | 16 | 5 | 85 | 1 | – | –
12 | 5.02 | 6.40 | > 60% | 3.2 | 29 | 47 | COc1cccc2c1nc([C@H](CCCNC(=N)CF)NC(=O)c1cccc3c1C(=O)NC3)n2C | – | 1.6 | 15 | – | > 30 | –
